According to ChEMBL document CHEMBL1149778, “Synthesis of some novel 2,4-disubstituted thiazoles as possible antimicrobial agents” (2008):
In brackets after ≈: the same amount, converted by molar mass.

Tests used:
[1] = test system: Pseudomonas aeruginosa; assay: Antibacterial activity against Pseudomonas aeruginosa ATTC 27853 assessed as zone of inhibition after 16 to 18 hrs by serial plate dilution method; assay type: functional, ATCC27853
Procedure, shortened: (§1)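 Agar well diffusion: 20 ml agar per dish seeded with bacterial suspension, excess decanted, dishes held 1 h at 37 °C. Wells punched, compounds in DMSO added at their MIC levels, DMSO wells as control. Zone of inhibition measured.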

[2] = test system: Escherichia coli; assay: Antibacterial activity against Escherichia coli ATTC 25922 after 16 to 18 hrs by serial plate dilution method; assay type: functional; settings: ATCC25922
Procedure, shortened: (§2)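 MIC by broth serial dilution: compound serially diluted in Mueller-Hinton broth, tubes adjusted to […] with phosphate buffer. Standardized bacterial suspension inoculated, incubated 16-18 h at 37 °C. MIC read as the lowest concentration with no visible growth.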

[3] = test system: Escherichia coli; assay: Antibacterial activity against Escherichia coli ATTC 25922 assessed as zone of inhibition after 16 to 18 hrs by serial plate dilution method; assay type: functional, ATCC25922; procedure, shortened: as §1
[4] = test system: Staphylococcus aureus; assay: Antibacterial activity against Staphylococcus aureus ATTC 25923 after 16 to 18 hrs by serial plate dilution method; assay type: functional; procedure, shortened: as §2
[5] = test system: Staphylococcus aureus; assay: Antibacterial activity against Staphylococcus aureus ATTC 25923 assessed as zone of inhibition after 16 to 18 hrs by serial plate dilution method; assay type: functional; procedure, shortened: as §1
[6] = test system: Pseudomonas aeruginosa; assay: Antibacterial activity against Pseudomonas aeruginosa ATTC 27853 after 16 to 18 hrs by serial plate dilution method; assay type: functional; settings: ATCC27853; procedure, shortened: as §2
[7] = test system: Bacillus subtilis; assay: Antibacterial activity against Bacillus subtilis after 16 to 18 hrs by serial plate dilution method; assay type: functional; procedure, shortened: as §2
[8] = test system: Bacillus subtilis; assay: Antibacterial activity against Bacillus subtilis assessed as zone of inhibition after 16 to 18 hrs by serial plate dilution method; assay type: functional; procedure, shortened: as §1
[9] = test system: Aspergillus flavus; assay: Antifungal activity against Aspergillus flavus NCIM No.524 by serial plate dilution method; assay type: functional
[10] = test system: Aspergillus flavus; assay: Antifungal activity against Aspergillus flavus NCIM No.524 assessed as zone of inhibition by serial plate dilution method; assay type: functional
Procedure, shortened: (§3)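 Sabouraud agar (peptone, D-glucose, agar; pH 5.7), 20 ml per dish, lawned with a saline spore suspension from a loopful of fungus. Excess decanted, plates dried 1 h at 37 °C. Wells punched and compounds in DMSO added, DMSO as control. Triplicate plates, 37 °C for 3-4 days; inhibition-zone diameter measured.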

[11] = test system: Trichophyton mentagrophytes; assay: Antifungal activity against Trichophyton mentagrophytes by serial plate dilution method; assay type: functional
[12] = test system: Trichophyton mentagrophytes; assay: Antifungal activity against Trichophyton mentagrophytes assessed as zone of inhibition by serial plate dilution method; assay type: functional; procedure, shortened: as §3
[13] = test system: Aspergillus fumigatus; assay: Antifungal activity against Aspergillus fumigatus NCIM No.902 by serial plate dilution method; assay type: functional
[14] = test system: Aspergillus fumigatus; assay: Antifungal activity against Aspergillus fumigatus NCIM No.902 assessed as zone of inhibition by serial plate dilution method; assay type: functional; procedure, shortened: as §3
[15] = test system: Talaromyces marneffei; assay: Antifungal activity against Penicillium marneffei by serial plate dilution method; assay type: functional
[16] = test system: Talaromyces marneffei; assay: Antifungal activity against Penicillium marneffei assessed as zone of inhibition by serial plate dilution method; assay type: functional; procedure, shortened: as §3

For CSc1ccc(-c2csc(-c3cc(Cl)cc(Cl)c3Cl)n2)cc1, the “inhibition zone (IZ)” value [1] was 16 mm, the MIC [2] was 6.25 µg/mL (≈ 16.2 µM) and the “inhibition zone (IZ)” value [3] was 16 mm. The MIC [4] was 6.25 µg/mL (≈ 16.2 µM), the “inhibition zone (IZ)” value [5] was 16 mm and the MIC [6] was 6.25 µg/mL (≈ 16.2 µM). The MIC [7] was 6.25 µg/mL (≈ 16.2 µM), the “inhibition zone (IZ)” value [8] was 16 mm and the MIC [9] was 12.5 µg/mL (≈ 32.3 µM). The “inhibition zone (IZ)” value [10] was 11 mm, the MIC [11] was 12.5 µg/mL (≈ 32.3 µM) and the “inhibition zone (IZ)” value [12] was 11 mm. The MIC [13] was 12.5 µg/mL (≈ 32.3 µM), the “inhibition zone (IZ)” value [14] was 11 mm and the MIC [15] was 25 µg/mL (≈ 64.6 µM). The “inhibition zone (IZ)” value [16] was less than 10 mm.

For Clc1cc(Cl)c(Cl)c(-c2nc(-c3cccnc3)cs2)c1, the “inhibition zone (IZ)” value [1] was less than 10 mm, the MIC [2] was 12.5 µg/mL (≈ 36.6 µM) and the “inhibition zone (IZ)” value [3] was 11 mm. For the same compound, the MIC [4] was 12.5 µg/mL (≈ 36.6 µM), the “inhibition zone (IZ)” value [5] was 11 mm and the MIC [6] was 25 µg/mL (≈ 73.2 µM). The MIC [7] was 12.5 µg/mL (≈ 36.6 µM), the “inhibition zone (IZ)” value [8] was 11 mm and the MIC [9] was 6.25 µg/mL (≈ 18.3 µM). The “inhibition zone (IZ)” value [10] was 16 mm, the MIC [11] was 6.25 µg/mL (≈ 18.3 µM) and the “inhibition zone (IZ)” value [12] was 16 mm. For the same compound, the MIC [13] was 6.25 µg/mL (≈ 18.3 µM), the “inhibition zone (IZ)” value [14] was 16 mm and the MIC [15] was 6.25 µg/mL (≈ 18.3 µM). For the same compound, the “inhibition zone (IZ)” value [16] was 16 mm.

In the case of Clc1cc(Cl)c(Cl)c(-c2nc(-c3ccc(-c4ccccc4)cc3)cs2)c1, the “inhibition zone (IZ)” value [1] is reported as 11 mm, the MIC [2] is reported as 25 µg/mL (≈ 60 µM) and the “inhibition zone (IZ)” value [3] is reported as less than 10 mm. For the same compound, the MIC [4] was 12.5 µg/mL (≈ 30 µM), the “inhibition zone (IZ)” value [5] was 11 mm and the MIC [6] was 12.5 µg/mL (≈ 30 µM). The MIC [7] was 12.5 µg/mL (≈ 30 µM), the “inhibition zone (IZ)” value [8] was 11 mm and the MIC [9] was 6.25 µg/mL (≈ 15 µM). For the same compound, the “inhibition zone (IZ)” value [10] was 16 mm, the MIC [11] was 6.25 µg/mL (≈ 15 µM) and the “inhibition zone (IZ)” value [12] was 16 mm. For the same compound, the MIC [13] was 6.25 µg/mL (≈ 15 µM), the “inhibition zone (IZ)” value [14] was 16 mm and the MIC [15] was 6.25 µg/mL (≈ 15 µM). The “inhibition zone (IZ)” value [16] was 16 mm.

For O=[N+]([O-])c1ccc(-c2csc(-c3cc(Cl)cc(Cl)c3Cl)n2)cc1, the “inhibition zone (IZ)” value [1] was 16 mm, the MIC [2] was 6.25 µg/mL (≈ 16.2 µM) and the “inhibition zone (IZ)” value [3] was 16 mm. The MIC [4] was 12.5 µg/mL (≈ 32.4 µM), the “inhibition zone (IZ)” value [5] was 11 mm and the MIC [6] was 6.25 µg/mL (≈ 16.2 µM). For the same compound, the MIC [7] was 25 µg/mL (≈ 64.8 µM), the “inhibition zone (IZ)” value [8] was less than 10 mm and the MIC [9] was 12.5 µg/mL (≈ 32.4 µM). For the same compound, the “inhibition zone (IZ)” value [10] was 11 mm, the MIC [11] was 25 µg/mL (≈ 64.8 µM) and the “inhibition zone (IZ)” value [12] was less than 10 mm. For the same compound, the MIC [13] was 12.5 µg/mL (≈ 32.4 µM), the “inhibition zone (IZ)” value [14] was 11 mm and the MIC [15] was 25 µg/mL (≈ 64.8 µM). The “inhibition zone (IZ)” value [16] was less than 10 mm.

With COc1ccc(-c2csc(N/N=C/c3cc(Cl)cc(Cl)c3Cl)n2)cc1 the “inhibition zone (IZ)” value [1] was less than 10 mm, the MIC [2] was 25 µg/mL (≈ 60.6 µM) and the “inhibition zone (IZ)” value [3] was less than 10 mm. The MIC [4] was 25 µg/mL (≈ 60.6 µM), the “inhibition zone (IZ)” value [5] was less than 10 mm and the MIC [6] was 25 µg/mL (≈ 60.6 µM). The MIC [7] was 25 µg/mL (≈ 60.6 µM), the “inhibition zone (IZ)” value [8] was less than 10 mm and the MIC [9] was 25 µg/mL (≈ 60.6 µM). For the same compound, the “inhibition zone (IZ)” value [10] was less than 10 mm, the MIC [11] was 12.5 µg/mL (≈ 30.3 µM) and the “inhibition zone (IZ)” value [12] was 11 mm. For the same compound, the MIC [13] was 25 µg/mL (≈ 60.6 µM), the “inhibition zone (IZ)” value [14] was less than 10 mm and the MIC [15] was 25 µg/mL (≈ 60.6 µM). The “inhibition zone (IZ)” value [16] was less than 10 mm.

Cc1cc(C)nc(SCc2csc(-c3cc(Cl)cc(Cl)c3Cl)n2)n1 was tested, and the “inhibition zone (IZ)” value [1] was 16 mm, the MIC [2] was 6.25 µg/mL (≈ 15 µM) and the “inhibition zone (IZ)” value [3] was 16 mm. For the same compound, the MIC [4] was 6.25 µg/mL (≈ 15 µM), the “inhibition zone (IZ)” value [5] was 16 mm and the MIC [6] was 6.25 µg/mL (≈ 15 µM). For the same compound, the MIC [7] was 6.25 µg/mL (≈ 15 µM), the “inhibition zone (IZ)” value [8] was 16 mm and the MIC [9] was 6.25 µg/mL (≈ 15 µM). The “inhibition zone (IZ)” value [10] was 16 mm, the MIC [11] was 25 µg/mL (≈ 60 µM) and the “inhibition zone (IZ)” value [12] was less than 10 mm. For the same compound, the MIC [13] was 25 µg/mL (≈ 60 µM), the “inhibition zone (IZ)” value [14] was less than 10 mm and the MIC [15] was 6.25 µg/mL (≈ 15 µM). The “inhibition zone (IZ)” value [16] was 16 mm.

NC(=O)c1cc(-c2csc(N/N=C/c3cc(Cl)cc(Cl)c3Cl)n2)ccc1O was tested, and the “inhibition zone (IZ)” value [1] was 16 mm, the MIC [2] was 6.25 µg/mL (≈ 14.1 µM) and the “inhibition zone (IZ)” value [3] was 16 mm. The MIC [4] was 6.25 µg/mL (≈ 14.1 µM), the “inhibition zone (IZ)” value [5] was 16 mm and the MIC [6] was 6.25 µg/mL (≈ 14.1 µM). The MIC [7] was 6.25 µg/mL (≈ 14.1 µM), the “inhibition zone (IZ)” value [8] was 16 mm and the MIC [9] was 12.5 µg/mL (≈ 28.3 µM). For the same compound, the “inhibition zone (IZ)” value [10] was 11 mm, the MIC [11] was 12.5 µg/mL (≈ 28.3 µM) and the “inhibition zone (IZ)” value [12] was 11 mm. The MIC [13] was 12.5 µg/mL (≈ 28.3 µM), the “inhibition zone (IZ)” value [14] was 11 mm and the MIC [15] was 12.5 µg/mL (≈ 28.3 µM). For the same compound, the “inhibition zone (IZ)” value [16] was 11 mm.

With Clc1ccc(-c2csc(-c3cc(Cl)cc(Cl)c3Cl)n2)cc1 the “inhibition zone (IZ)” value [1] was 16 mm, the MIC [2] was 6.25 µg/mL (≈ 16.7 µM) and the “inhibition zone (IZ)” value [3] was 16 mm. The MIC [4] was 12.5 µg/mL (≈ 33.3 µM), the “inhibition zone (IZ)” value [5] was 11 mm and the MIC [6] was 6.25 µg/mL (≈ 16.7 µM). For the same compound, the MIC [7] was 25 µg/mL (≈ 66.6 µM), the “inhibition zone (IZ)” value [8] was less than 10 mm and the MIC [9] was 25 µg/mL (≈ 66.6 µM). The “inhibition zone (IZ)” value [10] was less than 10 mm, the MIC [11] was 6.25 µg/mL (≈ 16.7 µM) and the “inhibition zone (IZ)” value [12] was 16 mm. For the same compound, the MIC [13] was 6.25 µg/mL (≈ 16.7 µM), the “inhibition zone (IZ)” value [14] was 16 mm and the MIC [15] was 25 µg/mL (≈ 66.6 µM). For the same compound, the “inhibition zone (IZ)” value [16] was less than 10 mm.
